From ChEMBL document CHEMBL2086383, “Antitumor agents. 293. Nontoxic dimethyl-4,4'-dimethoxy-5,6,5',6'-dimethylenedioxybiphenyl-2,2'-dicarboxylate (DDB) analogues chemosensitize multidrug-resistant cancer cells to clinical anticancer drugs” (J Med Chem, 2012)
Activity calls are given as the source filed them. The rule behind the calls is not given here.

Experiments:
Type in all cases: cell-based
[1] = test system: KB; experiment: Antiproliferative activity against human KB cells after 72 hrs by SRB assay; details: Homo sapiens, KB
In short: (§1)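 SRB assay. Cells at 3–5 × 10^3/well were exposed to a range of sample concentrations for 72 h. They were fixed in 50% TCA for 30 min, stained with 0.04% SRB for 30 min, and the dye was dissolved in 10 mM Tris base. Absorbance read at 515 nm. Medium was RPMI 1640 with 10% FBS at 37 °C, 5% CO2. KBvin cells were kept in 100 nM vincristine.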

[2] = Antiproliferative activity against human multidrug-resistant KBVIN cells after 72 hrs by SRB assay; details: Homo sapiens, KBVIN; in short: as §1
[3] = test system: KBVIN; experiment: Inhibition of P-gp-mediated multidrug-resistance in human KBVIN cells assessed as […] of paclitaxel-induced cell survival rate at 10 uM after 72 hrs by SRB assay
[4] = test system: DU-145; experiment: Antiproliferative activity against human DU145 cells after 72 hrs by SRB assay; details: Homo sapiens, DU-145, 72 h; in short: as §1
[5] = test system: A549; experiment: Antiproliferative activity against human A549 cells after 72 hrs by SRB assay; details: Homo sapiens, A549, 72 h; in short: as §1
[6] = test system: KBVIN; experiment: Inhibition of P-gp-mediated multidrug-resistance in human KBVIN cells assessed as fold decrease in doxorubicin IC50 for cytotoxic activity at 10 uM after 72 hrs by SRB assay relative to control
In short: (§2)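 KBvin cells were exposed to graded concentrations of anticancer drug (doxorubicin, paclitaxel or vincristine), alone or with 10 μM test compound, for 72 h. Growth was read by SRB assay. IC50 was found by log-linear interpolation. Reversal fold = IC50 (drug alone) / IC50 (drug + compound). Verapamil was the positive control. Each experiment was run at least three times.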

[7] = molecular target: ATP-dependent translocase ABCB1 (Homo sapiens, UniProt P08183); experiment: Inhibition of P-gp over expressed in human multidrug-resistant KBVIN cells assessed as intracellular accumulation of doxorubicin at 10uM after 3 hrs by fluorescence microplate reader analysis relative to control
ATP-dependent translocase ABCB1, sequence (P08183 whole entry): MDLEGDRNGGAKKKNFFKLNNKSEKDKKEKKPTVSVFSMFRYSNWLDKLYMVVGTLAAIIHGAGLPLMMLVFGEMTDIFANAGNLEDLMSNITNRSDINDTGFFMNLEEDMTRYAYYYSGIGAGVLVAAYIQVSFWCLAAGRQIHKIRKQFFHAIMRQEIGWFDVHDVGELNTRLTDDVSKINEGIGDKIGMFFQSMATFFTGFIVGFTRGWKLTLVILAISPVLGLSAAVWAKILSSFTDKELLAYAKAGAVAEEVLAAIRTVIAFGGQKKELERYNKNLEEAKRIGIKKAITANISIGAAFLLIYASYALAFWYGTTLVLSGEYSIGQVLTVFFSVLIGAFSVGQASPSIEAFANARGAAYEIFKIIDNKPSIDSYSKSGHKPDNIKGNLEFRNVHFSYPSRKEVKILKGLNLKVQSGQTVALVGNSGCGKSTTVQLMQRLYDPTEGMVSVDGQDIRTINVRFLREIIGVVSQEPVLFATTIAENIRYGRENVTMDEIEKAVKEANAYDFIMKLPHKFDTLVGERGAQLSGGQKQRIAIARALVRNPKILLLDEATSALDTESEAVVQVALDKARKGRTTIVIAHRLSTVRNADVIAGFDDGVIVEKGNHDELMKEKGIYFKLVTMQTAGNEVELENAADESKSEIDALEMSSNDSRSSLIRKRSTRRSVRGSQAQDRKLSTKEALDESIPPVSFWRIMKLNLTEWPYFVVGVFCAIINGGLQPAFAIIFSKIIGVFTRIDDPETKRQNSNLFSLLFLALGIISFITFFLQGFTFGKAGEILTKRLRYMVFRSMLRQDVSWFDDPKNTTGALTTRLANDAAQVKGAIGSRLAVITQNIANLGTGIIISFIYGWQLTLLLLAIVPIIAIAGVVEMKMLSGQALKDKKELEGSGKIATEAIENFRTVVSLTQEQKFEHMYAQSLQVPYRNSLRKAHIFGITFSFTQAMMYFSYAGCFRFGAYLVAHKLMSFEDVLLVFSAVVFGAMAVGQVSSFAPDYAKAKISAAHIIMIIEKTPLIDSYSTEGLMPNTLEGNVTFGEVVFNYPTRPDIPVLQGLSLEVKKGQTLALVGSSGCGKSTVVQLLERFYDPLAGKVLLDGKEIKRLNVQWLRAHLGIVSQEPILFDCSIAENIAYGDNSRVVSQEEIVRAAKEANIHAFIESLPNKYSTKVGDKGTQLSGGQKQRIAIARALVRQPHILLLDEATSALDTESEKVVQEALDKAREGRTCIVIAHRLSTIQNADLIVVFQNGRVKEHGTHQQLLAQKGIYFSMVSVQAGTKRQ
In short: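 KBvin cells at 5 × 10^3/well were pretreated with compound for 1 h, then given doxorubicin (10 μM final) for 3 h. Cells were washed with ice-cold PBS and lysed in 1% SDS/PBS. Verapamil or CsA served as positive control.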

[8] = test system: KBVIN; experiment: Inhibition of P-gp-mediated multidrug-resistance in human KBVIN cells assessed as fold decrease in vincristine IC50 for cytotoxic activity at 10 uM after 72 hrs by SRB assay relative to control; in short: as §2
[9] = test system: KBVIN; experiment: Inhibition of P-gp-mediated multidrug-resistance in human KBVIN cells assessed as fold decrease in paclitaxel IC50 for cytotoxic activity at 10 uM after 72 hrs by SRB assay relative to control; in short: as §2
[10] = test system: NIH3T3; experiment: Inhibition of human P-gp-mediated multidrug-resistance in mouse NIH3T3 MDR cells assessed as potentiation of in vincristine-induced cytotoxic activity at 10 uM after 72 hrs by SRB assay; details: Mus musculus cells expressing human P-gp
[11] = test system: NIH3T3; experiment: Inhibition of human P-gp-mediated multidrug-resistance in mouse NIH3T3 MDR cells assessed as potentiation of in paclitaxel-induced cytotoxic activity at 10 uM after 72 hrs by SRB assay; details: human P-gp expressed in mouse cells

SMILES	IC50 [1] [µM]	IC50 [2] [µM]	inhibition [3]	IC50 [4] [µM]	IC50 [5] [µM]	fold change (FC) [6]	fold change (FC) [7]	fold change (FC) [8]	fold change (FC) [9]	inhibition [10]	inhibition [11]
COC(=O)c1c(I)c(OC)c2c(c1-c1c3c(c(OC)c(I)c1C(=O)OC)OCO3)OCO2	> 100	> 100	inactive	> 100	> 100						
COc1ccc(C(=O)OCc2cc(OC)c3c(c2-c2c(COC(=O)c4ccc(OC)cc4)cc(OC)c4c2OCO4)OCO3)cc1	> 100	> 100		> 100	> 100	11	1.2	50	27	Active	Active
COc1cc(COC(=O)c2ccc3c(c2)OCO3)c(-c2c(COC(=O)c3ccc4c(c3)OCO4)cc(OC)c3c2OCO3)c2c1OCO2	> 100	> 100	inactive	> 100	> 100						
C/C=C/C=C/C(=O)OCc1cc(OC)c2c(c1-c1c(COC(=O)/C=C/C=C/C)cc(OC)c3c1OCO3)OCO2	> 100	> 100		> 100	> 100	3	1.2	54	21	Active	Active
COc1cc(COC(=O)C=C(C)C)c(-c2c(COC(=O)C=C(C)C)cc(OC)c3c2OCO3)c2c1OCO2	> 100	> 100		> 100	> 100	7	1.2	560	326	Active	Active
CCCCC(=O)OCc1cc(OC)c2c(c1-c1c(COC(=O)CCCC)cc(OC)c3c1OCO3)OCO2	> 100	> 100		> 100	> 100	9	1.2	161	24	Active	Active
COc1ccc(C(=O)OCc2cc(OC)c3c(c2-c2c(COC(=O)c4ccc(OC)c(OC)c4)cc(OC)c4c2OCO4)OCO3)cc1OC	> 100	> 100		> 100	> 100	21	1.2	202	89	Active	Active
COc1c(Br)c(COC(=O)c2ccccc2)c(-c2c(COC(=O)c3ccccc3)c(Br)c(OC)c3c2OCO3)c2c1OCO2	> 100	> 100		> 100	> 100						
COc1cc(COC(=O)c2ccc(C#N)cc2)c(-c2c(COC(=O)c3ccc(C#N)cc3)cc(OC)c3c2OCO3)c2c1OCO2	> 100	> 100	inactive	> 100	> 100						
COc1cccc2c1C(=O)c1c(O)c3c(c(O)c1C2=O)C[C@@](O)(C(=O)CO)C[C@@H]3O[C@H]1C[C@H](N)[C@H](O)[C@H](C)O1 [DOXORUBICIN]							1.2				
C/C=C/C(=O)OCc1cc(OC)c2c(c1-c1c(COC(=O)/C=C/C)cc(OC)c3c1OCO3)OCO2	> 100	> 100		> 100	> 100	4	1.2	230	102	Active	Active
CCC(=O)OCc1cc(OC)c2c(c1-c1c(COC(=O)CC)cc(OC)c3c1OCO3)OCO2	> 100	> 100		> 100	> 100	4	1.2	31	12	Active	Active
COc1cc(COC(=O)c2ccccc2)c(-c2c(COC(=O)c3ccccc3)cc(OC)c3c2OCO3)c2c1OCO2	> 100	> 100		> 100	> 100	9	1.2	101	167	Active	Active
COc1cc(COC(=O)c2ccc(C(F)(F)F)nc2)c(-c2c(COC(=O)c3ccc(C(F)(F)F)nc3)cc(OC)c3c2OCO3)c2c1OCO2	> 100	> 100	inactive	> 100	> 100						
COc1cc(COC(=O)c2ccc(C)cc2)c(-c2c(COC(=O)c3ccc(C)cc3)cc(OC)c3c2OCO3)c2c1OCO2	> 100	> 100		> 100	> 100	11	1.2	51	27	Active	Active
COc1cc(COC(=O)C2CCCCC2)c(-c2c(COC(=O)C3CCCCC3)cc(OC)c3c2OCO3)c2c1OCO2	> 100	> 100		> 100	> 100	30	1.2	239	24	Active	Active
COc1c(Br)c(CO)c(-c2c3c(c(OC)c(Br)c2C(=O)O)OCO3)c2c1OCO2	> 100	> 100	inactive	> 100	> 100						
COc1cc(COC(=O)c2ccc([N+](=O)[O-])cc2)c(-c2c(COC(=O)c3ccc([N+](=O)[O-])cc3)cc(OC)c3c2OCO3)c2c1OCO2	> 100	> 100	inactive	> 100	> 100						
CCC(C)C(=O)OCc1cc(OC)c2c(c1-c1c(COC(=O)C(C)CC)cc(OC)c3c1OCO3)OCO2 (racemic)	> 100	> 100		> 100	> 100	21	1.2	70	26	Active	Active
COc1cc(COC(=O)CC(C)C)c(-c2c(COC(=O)CC(C)C)cc(OC)c3c2OCO3)c2c1OCO2	> 100	> 100		> 100	> 100	6	1.2	79	112	Active	Active
CCCC(C)C(=O)OCc1cc(OC)c2c(c1-c1c(COC(=O)C(C)CCC)cc(OC)c3c1OCO3)OCO2 (racemic)	> 100	> 100		> 100	> 100	31	1.2	53	25	Active	Active
COc1c(Br)c(C(=O)O)c(-c2c3c(c(OC)c(Br)c2C(=O)O)OCO3)c2c1OCO2	> 100	> 100		> 100	> 100						
COc1cc(COC(=O)C2CCCC2)c(-c2c(COC(=O)C3CCCC3)cc(OC)c3c2OCO3)c2c1OCO2	> 100	> 100		> 100	> 100	23	1.2	310	20	Active	Active
COc1cc(COC(=O)C(C)C)c(-c2c(COC(=O)C(C)C)cc(OC)c3c2OCO3)c2c1OCO2	> 100	> 100		> 100	> 100	7	1.2	61	21	Active	Active
CCCC(=O)OCc1cc(OC)c2c(c1-c1c(COC(=O)CCC)cc(OC)c3c1OCO3)OCO2	> 100	> 100		> 100	> 100	4	1.2	50	32	Active	Active
